PRMT1 inh – PRMT1 methyltransferase inhibitors, primary screen, biochemical, fluorescence polarization | Protein arginine N-methyltransferase 1 (Homo sapiens), Q99873 | recombinant PRMT1, activity-based probe fluorescence polarization | inhibition, % at 2.79 µM | 1.3% of 370,000 active | AID 652257, 2013;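 active means inhibition above about 21% made by adding two undisclosed values, limit read from the data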
Target sequence (Q99873 whole entry, looked up): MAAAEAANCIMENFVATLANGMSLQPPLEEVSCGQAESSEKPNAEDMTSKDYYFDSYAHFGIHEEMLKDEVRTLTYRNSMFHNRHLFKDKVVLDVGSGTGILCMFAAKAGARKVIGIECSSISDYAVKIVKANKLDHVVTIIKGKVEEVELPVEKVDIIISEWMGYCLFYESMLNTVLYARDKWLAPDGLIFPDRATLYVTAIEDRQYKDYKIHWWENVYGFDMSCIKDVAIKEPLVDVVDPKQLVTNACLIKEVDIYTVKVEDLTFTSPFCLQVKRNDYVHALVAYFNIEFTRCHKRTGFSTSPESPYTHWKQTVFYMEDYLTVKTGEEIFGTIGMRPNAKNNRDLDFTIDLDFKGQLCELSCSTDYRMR
TCR-CD3 inh – inhibitors of human TCR-CD3 interaction, primary screen, biochemical, fluorescence, TAMRA-labeled TCR probe | T-cell receptor (TCR) | inhibition, % at 9.4 µM | 0.37% of 360,000 active | AID 651800, 2012; in the data active means inhibition above about 19%;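 further: recombinant mutant TCR 2C K166C tagged with TAMRA read by polarization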
rCAG binder – binders of r(CAG) RNA repeats, primary screen, biochemical, fluorescence; AID 651821, 2012; r(CAG) RNA repeat, TO-PRO-1 dye displacement fluorescence; inhibition, % at 3 µM; 1.3% of 370,000 active;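 active means inhibition above the plate cutoff, the mean of all test compounds on that plate plus 3 SD, cut at about 35% in these data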;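 further: higher means more dye released from RNA so lower well fluorescence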
ABHD4 inh – ABHD4 inhibitors, primary screen, biochemical, fluorescence polarization, mouse; inhibition, % at 8.92 µM; AID 720543, 2013; purified mABHD4, FP-Rh probe fluorescence polarization; 0.54% of 370,000 active; (Lyso)-N-acylphosphatidylethanolamine lipase (Mus musculus), Q8VD66;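 active means inhibition exceeding the mean over every tested compound plus 3 SD, cut at about 30% in these data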
Target sequence (Q8VD66 whole entry, looked up): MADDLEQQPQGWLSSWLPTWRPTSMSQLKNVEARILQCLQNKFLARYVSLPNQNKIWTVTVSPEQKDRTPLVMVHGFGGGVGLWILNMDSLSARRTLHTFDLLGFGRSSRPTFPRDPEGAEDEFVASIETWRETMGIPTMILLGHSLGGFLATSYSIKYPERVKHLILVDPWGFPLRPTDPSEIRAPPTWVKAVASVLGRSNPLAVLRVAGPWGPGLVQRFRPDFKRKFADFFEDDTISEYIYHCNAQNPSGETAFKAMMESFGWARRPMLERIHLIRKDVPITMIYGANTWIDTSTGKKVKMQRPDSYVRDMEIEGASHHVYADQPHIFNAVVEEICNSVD
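Assay system: mABHD4 protein; medium: HEPES pH 7.0, NaCl, Pluronic buffer; dosing: 8.92 µM, single dose; schedule: 45 min + 60 min at 25 °C; signal: FP readout, ex 525 nm / em 598 nm; read-out: normalized percent inhibition of probe labeling; repeats: single replicate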
SIAE primary – human SIAE inhibitors, primary screen, biochemical, fluorescence polarization, FP-Rh probe, 1536-well HTS. SIAE FP-Rh probe binding. inhibition, % at 9.66 µM. 0.69% of 370,000 active. AID 1053197, 2014;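 active means inhibition above a cutoff: mean of compounds within the control limits plus 3 SD of those, cut at about 17% in these data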
ABHD4 confirm – ABHD4 inhibitors, retest, confirmation, biochemical, fluorescence polarization, mouse. shares compounds with ABHD4 inh. purified mABHD4, FP-Rh probe fluorescence polarization. inhibition, % at 8.92 µM. 55% of 1,800 active. AID 720658, 2013;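 active means mean inhibition across replicates above the hit cutoff set in the primary screen, cut at about 30% in these data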
Each line names hits and unclear results; the compound was inactive in the other large screens (follow-up assays come after a bar, where shown). Sampled rows, rich in hits. Any-hit rate of the full collection: about 3.3%.

O=C(Nc1ccccc1F)c1ccc2c(c1)CCN2S(=O)(=O)c1ccccc1	ABHD4 inh 80 | ABHD4 confirm inactive
C=CCNC(=S)N(C)[C@H]1C[C@H]2c3[nH]c4c(-c5ccccc5)cccc4c3CCN2C(=O)[C@H]1[C@H](C)O	none
c1ccc(-c2nccc(-c3ccco3)n2)nc1	none
COc1ccc(Cl)cc1N1C(=O)/C(=C/c2sccc2C)N=C1SCC(=O)NC1CC1	none
COc1ccc(-c2csc(NC(C)=O)n2)cc1OC	none
NNc1nc2c(Cl)ccc(Cl)c2s1	ABHD4 inh 39 | ABHD4 confirm 48
COc1cccc(C2CC(c3cccc(NS(C)(=O)=O)c3)=NN2C(=O)c2ccccc2)c1OC (stereo unspecified)	ABHD4 inh 34 | ABHD4 confirm 31
Oc1c(Br)cc(Br)cc1/C=N/n1c(-c2ccccc2)n[nH]c1=S	none
Cc1nc(N)sc1-c1csc(N(C)c2ccc(O)cc2)n1	ABHD4 inh 34 | ABHD4 confirm inactive
Cc1ccc(NC(=S)NNC(=O)c2cnccn2)cc1	ABHD4 inh 52 (no result: TCR-CD3 inh) | ABHD4 confirm 59
O=C1NC(c2cccc(Br)c2)=N/C1=C\c1ccco1	none
O=C(O)CN1C(=O)c2cccc3c(Br)ccc1c23	none
Nc1ccc2ccc(N)cc2c1	ABHD4 inh 35 | ABHD4 confirm inactive
COc1ccc2nc(-c3ccc(CN4CCC5(CC4)CNc4ccccc45)cc3)c(-c3ccccc3)nc2c1	none
O=C(/C=C/NNC(=O)c1ccc(Cl)cc1)c1ccccc1	none
C=C(C)CN(CC)c1nc(N)c2c(N)nc3c(c2c1C#N)CC(=O)N3C12CC3CC(CC(C3)C1)C2	ABHD4 inh 36 | ABHD4 confirm inactive
CCOC(=O)NC(=O)/C(C#N)=C\Nc1sccc1C(=O)OC	PRMT1 inh 56, ABHD4 inh 63 | ABHD4 confirm inactive
Cc1ccc2nc(-c3ccc(NC(=O)CSc4nnc(-c5cc(C)[nH]n5)n4N)cc3)sc2c1	none (no result: TCR-CD3 inh)
OCC[C@H]1C[C@@H](O)[C@H](O)[C@]2(OCCc3ccccc32)O1	ABHD4 inh 35 | ABHD4 confirm inactive
Cc1nc(C)c(-c2ccnc(/N=C/NO)n2)s1	none
O=C(NN=Cc1cc(Cl)ccc1[N+](=O)[O-])c1cccc2ccccc12	none
NS(=O)(=O)c1ccc(CNS(=O)(=O)c2ccc3ccccc3c2)cc1	none
O=C(CN1C(=O)C2C3C=CC(C3)C2C1=O)OCC(=O)c1ccc(Cl)cc1 (stereo unspecified)	none
CCCC(=O)C1=C(c2ccccc2)C(C#N)(C#N)C(C#N)=C1N	ABHD4 inh 38 | ABHD4 confirm inactive
CNC[C@@H](CC1CCCCC1)NC[C@H](CC(C)C)NCCc1cccc(C(F)(F)F)c1	ABHD4 inh 31.1 | ABHD4 confirm 51.5
CCCCC(=O)Nc1nc(C)c(-c2csc(Nc3cc(OC)ccc3OC)n2)s1	ABHD4 inh 42 | ABHD4 confirm 66
Oc1ccc(/C=N/Nc2cc(N3CCCC3)nc(N3CCCC3)n2)cc1O	TCR-CD3 inh 33, rCAG binder 40, ABHD4 inh 35, SIAE primary 22 | ABHD4 confirm 40
CC(=O)c1ccc(S(=O)(=O)Nc2ccc(C(=O)NCC(c3cccs3)N3CCOCC3)cc2)cc1 (stereo unspecified)	none
Cc1cc(C)nc(NS(=O)(=O)c2ccc(NC(=O)COc3ccccc3F)cc2)n1	none
COc1ccc(NC(=O)C(c2cc3c(cc2[N+](=O)[O-])OCO3)N(C)C)cc1 (stereo unspecified)	ABHD4 inh 70 | ABHD4 confirm inactive
CCCC1CCC2(CC1)CCC2OC(=O)Nc1cccc(C(F)(F)F)c1 (stereo unspecified)	none (no result: TCR-CD3 inh, rCAG binder)
CCOc1cccc2sc(NN)nc12	ABHD4 inh 71.2 | ABHD4 confirm 71.5
CCc1nnc(NC(=O)CCC(=O)NC2CCCCC2)s1	none
Oc1ccc(-c2csc(Nc3ccccn3)n2)cc1O	ABHD4 inh 31 | ABHD4 confirm 40
C[C@H](O)[C@@H]1C(=O)N2CCc3c([nH]c4c(-c5ccc6c(c5)OCO6)cccc34)[C@@H]2C[C@@H]1N(C)C(=O)OCc1ccccc1	none (no result: TCR-CD3 inh)
COC(=O)[C@]12C[C@H](CC(=O)NCCCN3CCCC3=O)C(=O)N(CCc3ccc(OC)c(OC)c3)C1=C[C@H](C1CCCC1)O[C@@H]2C	none (no result: TCR-CD3 inh)
Cc1cccc(NC(=O)CCNC(=O)c2ccc(Br)cc2)c1	none
CC(OC(=O)c1ccc2ccccc2c1)C(=O)N(C)Cc1ccccc1 (stereo unspecified)	none
Nc1c(Cl)ncnc1N/N=C/c1ccccn1	ABHD4 inh 54 | ABHD4 confirm 54
Cc1nc2sc(C(=O)O)c(N)c2c2c1COC(C)(C)C2	none
N#Cc1ccccc1S(=O)(=O)N1CCN(CC(O)CN2CCOCC2)CC1 (stereo unspecified)	ABHD4 inh 38 | ABHD4 confirm inactive
c1ccc2c(-c3ccc(OCCN4CCCCC4)cc3)c(-c3ccsc3)sc2c1	ABHD4 inh 40 | ABHD4 confirm inactive
COc1ccc(OC)c(N2Cc3cc(C)c(C)cc3C2)c1	ABHD4 inh 30 | ABHD4 confirm 36
CC(C)c1ccc2c(c1)C(N1CCNCC1)Cc1ccc(F)cc1S2 (stereo unspecified)	ABHD4 inh 32.1 | ABHD4 confirm 47.4
CC(=O)c1cccc(NC(=S)NC2CC2)c1	none
C=CCN=c1scc(C)n1/N=C/c1ccc(O)c(O)c1	ABHD4 inh 40 | ABHD4 confirm inactive
COc1cc(OC)c(NC(=O)c2cc(S(=O)(=O)N3CCOCC3)cn2C)cc1Cl	none
COC(=O)c1ccc(C2N=C(c3cccs3)CC(c3ccccc3O)N2)cc1 (stereo unspecified)	ABHD4 inh 36.2 | ABHD4 confirm inactive
Oc1ccc2ccccc2c1C=NNc1ccccn1	ABHD4 inh 35.5 | ABHD4 confirm inactive
Cc1cccc(N=C2NC(=O)/C(=C/c3cccn3C)S2)c1	none
CCOC(=O)[C@@H]1CSCCS(=O)(=O)N1	none
Cc1cccc[n+]1CC(=O)Nc1ccc([N+](=O)[O-])cc1	none
Cc1ccc(NC(=O)CC2SC(=NC3CCCCC3)NC2=O)cc1 (stereo unspecified)	none
CC(C)(C)c1ccc(C(=O)Nc2cc(Cl)c(Cl)cc2C(=O)O)cc1	none (no result: TCR-CD3 inh, rCAG binder)
CCOC(=O)C1CCN(S(=O)(=O)c2ccc(C)c(C(=O)NC3CCCCC3)c2)CC1	none
N#CCC(=O)NNc1c([N+](=O)[O-])cc(C(F)(F)F)cc1[N+](=O)[O-]	ABHD4 inh 43 | ABHD4 confirm inactive
O=[N+]([O-])c1ccc(C=NNc2ccc(S(=O)(=O)O)cc2)cc1	ABHD4 inh 33 | ABHD4 confirm 50
CCCCCCCCCCOC(=O)Cn1c(COc2cccc(C)c2)[n+](C)c2ccccc21	ABHD4 inh 32 | ABHD4 confirm 38

Source: PubChem BioAssay
